pKi: −log10 of the molar value.
Key:
[1] = target: T1, 5-hydroxytryptamine receptor 2A (Homo sapiens, UniProt P28223); experiment: Displacement of [3H]ketanserin from cloned human 5HT2A receptor in […] cells; assay type: cell-based
Summary of the method: (§1)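 […] cells stably transfected with cloned receptor: hD4 (D4.2 subtype) with [3H]spiperone, h5-HT2A with [3H]ketanserin. Non-specific binding was defined with methysergide. Ki came from Cheng–Prusoff conversion and is the mean of at least two independent determinations ± SEM.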

D(4) dopamine receptor = target: T2, D(4) dopamine receptor (Homo sapiens, UniProt P21917); experiment: Displacement of [3H]spiperone from cloned human dopamine D4.2 receptor in […] cells; assay type: cell-based; summary of the method: as §1
T2 sequence (P21917 whole entry): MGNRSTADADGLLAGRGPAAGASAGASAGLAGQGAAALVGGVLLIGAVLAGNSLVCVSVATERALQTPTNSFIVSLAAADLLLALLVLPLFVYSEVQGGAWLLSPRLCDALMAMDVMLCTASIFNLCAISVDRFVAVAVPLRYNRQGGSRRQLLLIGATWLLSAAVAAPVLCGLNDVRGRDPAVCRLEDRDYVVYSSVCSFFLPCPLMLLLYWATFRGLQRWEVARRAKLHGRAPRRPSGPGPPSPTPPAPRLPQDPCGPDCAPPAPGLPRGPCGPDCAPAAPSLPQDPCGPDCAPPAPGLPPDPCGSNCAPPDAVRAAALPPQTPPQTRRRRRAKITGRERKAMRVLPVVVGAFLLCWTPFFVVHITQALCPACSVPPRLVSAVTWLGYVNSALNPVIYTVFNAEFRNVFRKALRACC

D(2) dopamine receptor [2] = target: T3, D(2) dopamine receptor (Homo sapiens, UniProt P14416); experiment: Displacement of [3H]spiperone from human dopamine D2(short) receptor in rat pituitary GH4C1 cells; assay type: cell-based, Pituitary gland cell
T3 sequence (P14416 whole entry, canonical isoform): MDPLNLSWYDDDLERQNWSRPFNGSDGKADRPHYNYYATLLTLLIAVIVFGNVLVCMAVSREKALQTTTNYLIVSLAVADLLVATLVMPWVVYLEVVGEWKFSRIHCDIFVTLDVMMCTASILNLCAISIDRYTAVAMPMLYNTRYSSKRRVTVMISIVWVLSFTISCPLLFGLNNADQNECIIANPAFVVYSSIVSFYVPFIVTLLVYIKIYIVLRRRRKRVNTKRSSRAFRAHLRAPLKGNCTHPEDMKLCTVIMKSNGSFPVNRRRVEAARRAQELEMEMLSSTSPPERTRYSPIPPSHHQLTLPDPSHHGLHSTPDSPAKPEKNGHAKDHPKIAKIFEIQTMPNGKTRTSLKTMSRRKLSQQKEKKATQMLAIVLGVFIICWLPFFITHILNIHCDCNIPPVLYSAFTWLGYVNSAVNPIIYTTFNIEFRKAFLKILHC
Summary of the method: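 Rat pituitary GH4C1 cells stably expressing cloned hD2 (short isoform), with [3H]spiperone displacement. Non-specific binding was defined with […]. Ki was calculated by Cheng–Prusoff transformation.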

[3] = target: T4, Adrenergic receptor alpha-1 (Rattus norvegicus, UniProt P15823+P23944+P43140); experiment: Displacement of 7-methoxy-[3H]prazosin from adrenergic alpha-1 receptor in rat frontal cortex tissue; assay type: tissue-based
T4 sequence (P15823 whole entry): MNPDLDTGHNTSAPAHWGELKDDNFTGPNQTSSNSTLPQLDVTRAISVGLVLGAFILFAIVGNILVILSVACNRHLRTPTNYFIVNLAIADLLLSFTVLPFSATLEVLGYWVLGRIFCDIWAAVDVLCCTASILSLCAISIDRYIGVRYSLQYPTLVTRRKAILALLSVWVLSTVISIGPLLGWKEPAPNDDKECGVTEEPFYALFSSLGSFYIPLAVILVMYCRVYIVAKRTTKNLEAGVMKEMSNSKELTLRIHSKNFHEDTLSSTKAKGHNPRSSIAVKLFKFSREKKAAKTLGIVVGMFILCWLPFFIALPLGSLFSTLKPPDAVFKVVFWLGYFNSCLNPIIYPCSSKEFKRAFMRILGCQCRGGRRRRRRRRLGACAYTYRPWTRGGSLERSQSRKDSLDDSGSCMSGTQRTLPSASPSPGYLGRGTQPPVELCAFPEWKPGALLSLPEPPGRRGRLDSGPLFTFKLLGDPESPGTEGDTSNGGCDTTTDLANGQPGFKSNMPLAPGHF
T4 sequence (P23944 whole entry): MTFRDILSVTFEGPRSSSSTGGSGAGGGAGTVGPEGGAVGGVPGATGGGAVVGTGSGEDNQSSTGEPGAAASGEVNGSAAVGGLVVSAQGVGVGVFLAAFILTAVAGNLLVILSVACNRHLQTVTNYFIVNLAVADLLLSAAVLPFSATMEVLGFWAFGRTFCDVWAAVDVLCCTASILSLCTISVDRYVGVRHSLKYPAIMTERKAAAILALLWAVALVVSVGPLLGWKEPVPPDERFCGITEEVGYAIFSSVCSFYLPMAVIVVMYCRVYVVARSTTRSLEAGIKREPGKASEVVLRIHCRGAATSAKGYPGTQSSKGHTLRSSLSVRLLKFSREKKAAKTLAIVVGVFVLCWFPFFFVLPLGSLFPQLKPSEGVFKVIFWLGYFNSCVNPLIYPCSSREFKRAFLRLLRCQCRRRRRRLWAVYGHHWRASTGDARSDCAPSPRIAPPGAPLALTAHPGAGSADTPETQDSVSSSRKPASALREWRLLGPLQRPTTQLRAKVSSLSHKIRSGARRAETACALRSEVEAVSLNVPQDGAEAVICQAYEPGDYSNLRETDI
T4 sequence (P43140 whole entry): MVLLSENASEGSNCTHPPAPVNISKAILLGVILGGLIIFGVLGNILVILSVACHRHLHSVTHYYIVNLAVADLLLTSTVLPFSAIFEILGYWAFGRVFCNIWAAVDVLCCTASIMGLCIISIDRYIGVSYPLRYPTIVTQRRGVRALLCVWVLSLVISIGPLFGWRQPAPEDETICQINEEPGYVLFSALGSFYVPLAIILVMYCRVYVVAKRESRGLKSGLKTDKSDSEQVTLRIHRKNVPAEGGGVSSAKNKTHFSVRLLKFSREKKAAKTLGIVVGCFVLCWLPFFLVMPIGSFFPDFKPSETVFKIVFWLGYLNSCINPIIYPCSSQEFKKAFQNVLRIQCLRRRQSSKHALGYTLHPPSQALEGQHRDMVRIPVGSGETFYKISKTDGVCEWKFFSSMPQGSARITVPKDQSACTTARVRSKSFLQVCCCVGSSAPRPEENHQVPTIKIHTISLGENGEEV
Summary of the method: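 Rat frontal cortex tissue as receptor source, with 7-methoxy-[3H]prazosin as radioligand. Non-specific binding was defined with […]. Ki was obtained by Cheng–Prusoff transformation and reported as the mean of at least two independent determinations ± SEM.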

D(2) dopamine receptor [4] = target: T3, D(2) dopamine receptor; experiment: Inhibitory activity against human dopamine D2(short) receptor in rat pituitary GH4C1 cells at 100 nM; assay type: cell-based; details: Pituitary gland cell
[5] = target: T5, Adrenergic receptor alpha-1 (Rattus norvegicus) (UniProt P15823+P23944+P43140); experiment: Inhibitory activity against adrenergic alpha-1 receptor in rat frontal cortex tissue at 1 uM; assay type: tissue-based
[6] = target: T1, 5-hydroxytryptamine receptor 2A; experiment: Inhibitory activity against cloned human 5HT2A receptor in […] cells at 100 nM; assay type: cell-based
[7] = target: T5, Adrenergic receptor alpha-1 (Rattus norvegicus); experiment: Inhibitory activity against adrenergic alpha1 receptor in rat frontal cortex tissue at 100 nM; assay type: tissue-based

T1 sequence (P28223 whole entry): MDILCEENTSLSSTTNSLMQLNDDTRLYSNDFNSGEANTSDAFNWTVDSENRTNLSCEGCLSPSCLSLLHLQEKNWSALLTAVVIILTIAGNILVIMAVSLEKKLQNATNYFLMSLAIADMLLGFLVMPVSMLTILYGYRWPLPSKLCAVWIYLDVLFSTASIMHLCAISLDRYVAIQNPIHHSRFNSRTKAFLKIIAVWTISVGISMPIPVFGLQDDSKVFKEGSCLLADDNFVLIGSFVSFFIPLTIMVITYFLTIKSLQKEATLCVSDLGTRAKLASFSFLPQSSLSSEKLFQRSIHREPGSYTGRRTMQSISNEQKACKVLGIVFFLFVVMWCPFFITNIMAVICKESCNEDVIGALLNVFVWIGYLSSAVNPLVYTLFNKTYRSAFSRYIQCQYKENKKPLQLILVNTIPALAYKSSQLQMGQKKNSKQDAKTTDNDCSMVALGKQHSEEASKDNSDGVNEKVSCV

## O=C(N[C@H]1CCN(Cc2ccccc2)C1)c1ccc(-c2cccs2)cc1
[1]
  pKi: 8.74

## O=C(N[C@H]1CCN(Cc2ccc(OC(F)(F)F)cc2)C1)c1cccc(-c2cccs2)c1
D(4) dopamine receptor
  pKi: 7.28
[1]
  pKi: 5.25
D(2) dopamine receptor [2]
  pKi: 6.30
[3]
  Ki: 1200 nM

## O=C(N[C@H]1CCN(Cc2ccc(F)cc2)C1)c1ccc(-c2cccs2)cc1
D(4) dopamine receptor
  pKi: 8.30
[1]
  pKi: 7.85
D(2) dopamine receptor [2]
  pKi: 5.82
[3]
  Ki: 420 nM

## O=C(N[C@H]1CCN(Cc2ccccc2)C1)c1cccc(-c2cccs2)c1
[1]
  pKi: 6.34

## Cc1ccc(CN2CC[C@H](NC(=O)c3cccc(-c4cccs4)c3)C2)cc1
D(4) dopamine receptor
  pKi: 8.40
[1]
  pKi: 6.21
D(2) dopamine receptor [2]
  pKi: 7.22
[3]
  Ki: 80 nM

## O=C(N[C@H]1CCN(Cc2ccc(F)c(F)c2)C1)c1ccc(-c2cccs2)cc1
D(4) dopamine receptor
  pKi: 7.85
[1]
  pKi: 7.80
D(2) dopamine receptor [2]
  pKi: 4.74
[3]
  Ki: 10000 nM

## O=C(N[C@H]1CCN(Cc2ccc(C(F)(F)F)cc2)C1)c1cccc(-c2cccs2)c1
D(4) dopamine receptor
  pKi: 7.68
[1]
  pKi: 6.13
D(2) dopamine receptor [2]
  pKi: 5.89
[3]
  Ki: 360 nM

## O=C(N[C@H]1CCN(Cc2ccc(Cl)c(Cl)c2)C1)c1ccc(-c2cccs2)cc1
D(4) dopamine receptor
  pKi: 7.82
[1]
  pKi: 7.66
D(2) dopamine receptor [2]
  pKi: 4.54
[3]
  Ki: 5000 nM

## O=C(N[C@H]1CCN(Cc2ccc(OC(F)(F)F)cc2)C1)c1ccc(-c2cccs2)cc1
D(4) dopamine receptor
  pKi: 7.11
[1]
  pKi: 6.85
D(2) dopamine receptor [4]
  inhibition: 7%
[3]
  Ki: 16000 nM

## COc1cccc(CN2CC[C@H](NC(=O)c3ccc(-c4cccs4)cc3)C2)c1
D(4) dopamine receptor
  pKi: 7.85
[1]
  pKi: 7.66
D(2) dopamine receptor [2]
  pKi: 5.35
[3]
  Ki: 920 nM

## O=C(N[C@H]1CCN(Cc2ccc(C(F)(F)F)cc2)C1)c1ccc(-c2cccs2)cc1
D(4) dopamine receptor
  pKi: 7.85
[1]
  pKi: 6.89
D(2) dopamine receptor [4]
  inhibition: 7%
[5]
  inhibition: 2%

## O=C(N[C@H]1CCN(Cc2cccc(C(F)(F)F)c2)C1)c1ccc(-c2cccs2)cc1
D(4) dopamine receptor
  pKi: 7.66
[6]
  inhibition: 76%
D(2) dopamine receptor [4]
  inhibition: 0%
[7]
  inhibition: 0%

## O=C(N[C@H]1CCN(Cc2ccc(Cl)cc2)C1)c1cccc(-c2cccs2)c1
D(4) dopamine receptor
  pKi: 7.80
[1]
  pKi: 5.96
D(2) dopamine receptor [2]
  pKi: 6.64
[3]
  Ki: 220 nM

## O=C(N[C@H]1CCN(Cc2ccc3c(c2)OCO3)C1)c1ccc(-c2cccs2)cc1
D(4) dopamine receptor
  pKi: 8.15
[6]
  inhibition: 89%
D(2) dopamine receptor [2]
  pKi: 5.74
[3]
  Ki: 400 nM

## O=C(N[C@H]1CCN(Cc2ccccc2F)C1)c1ccc(-c2cccs2)cc1
D(4) dopamine receptor
  pKi: 7.48
[6]
  inhibition: 89%
D(2) dopamine receptor [2]
  pKi: 4.42
[3]
  Ki: 6900 nM

Reference: ChEMBL document CHEMBL1141940, “N-[(3S)-1-benzylpyrrolidin-3-yl]-(2-thienyl)benzamides: human dopamine D4 ligands with high affinity for the 5-HT2A receptor” (Bioorg Med Chem Lett, 2005)
